Measurements reported in ChEMBL document CHEMBL1781932 (J Med Chem, 2011).
In brackets after ≈: the same amount, converted by molar mass.

How the values were obtained:
Format in all cases: functional
Klebsiella pneumoniae [1] = assay: Antimicrobial activity against tetracycline-susceptible Klebsiella pneumoniae isolate 109 by CLSI dilution method
In short: (§1)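 Broth microdilution per CLSI in fresh cation-adjusted Mueller Hinton broth, kept at 4 °C before testing, with defibrinated horse blood added as appropriate. Strains were from ATCC. MIC in µg/mL. Runs were accepted when comparator antibiotics against ATCC quality-control strains fell within recommended ranges.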

Staphylococcus aureus [2] = assay: Antimicrobial activity against methicillin-, tetracycline-resistant Staphylococcus aureus isolate 161 harboring tetM gene by CLSI dilution method
Acinetobacter baumannii = assay: Antimicrobial activity against tetracycline-susceptible Acinetobacter baumannii isolate 110 by CLSI dilution method; in short: as §1
Klebsiella pneumoniae [3] = assay: Antimicrobial activity against tetracycline-resistant Klebsiella pneumoniae isolate 153 harboring tetA gene by CLSI dilution method
Escherichia coli [4] = assay: Antimicrobial activity against tetracycline-susceptible Escherichia coli isolate 107 by CLSI dilution method; in short: as §1
Enterobacter cloacae = assay: Antimicrobial activity against tetracycline-susceptible Enterobacter cloacae isolate 108 by CLSI dilution method; in short: as §1
Enterococcus faecalis [5] = assay: Antimicrobial activity against tetracycline-resistant Enterococcus faecalis isolate 159 harboring […] gene by CLSI dilution method
Escherichia coli [6] = assay: Antimicrobial activity against tetracycline-resistant Escherichia coli isolate 155 harboring tetA gene by CLSI dilution method
Streptococcus pneumoniae [7] = assay: Antimicrobial activity against tetracycline-resistant Streptococcus pneumoniae isolate 160 harboring tetM gene by CLSI dilution method
Streptococcus pneumoniae [8] = assay: Antimicrobial activity against tetracycline-susceptible Streptococcus pneumoniae isolate 106 by CLSI dilution method; in short: as §1
Enterococcus faecalis [9] = assay: Antimicrobial activity against tetracycline-susceptible Enterococcus faecalis isolate 103 by CLSI dilution method; in short: as §1
Pseudomonas aeruginosa = assay: Antimicrobial activity against tetracycline-susceptible Pseudomonas aeruginosa isolate 111 by CLSI dilution method; in short: as §1
Staphylococcus aureus [10] = assay: Antimicrobial activity against tetracycline-susceptible Staphylococcus aureus isolate 101 by CLSI dilution method
Staphylococcus aureus [11] = assay: Antimicrobial activity against tetracycline-resistant Staphylococcus aureus isolate 158 harboring tetK gene by CLSI dilution method

SMILES | MIC (Klebsiella pneumoniae [1]) [µg/mL] | MIC (Staphylococcus aureus [2]) [µg/mL] | MIC (Acinetobacter baumannii) [µg/mL] | MIC (Klebsiella pneumoniae [3]) [µg/mL] | MIC (Escherichia coli [4]) [µg/mL] | MIC (Enterobacter cloacae) [µg/mL] | MIC (Enterococcus faecalis [5]) [µg/mL] | MIC (Escherichia coli [6]) [µg/mL] | MIC (Streptococcus pneumoniae [7]) [µg/mL] | MIC (Streptococcus pneumoniae [8]) [µg/mL] | MIC (Enterococcus faecalis [9]) [µg/mL] | MIC (Pseudomonas aeruginosa) [µg/mL] | MIC (Staphylococcus aureus [10]) [µg/mL] | MIC (Staphylococcus aureus [11]) [µg/mL]
COc1cccc2c(O)c3c(cc12)C[C@H]1C[C@H]2[C@H](N(C)C)C(O)=C(C(N)=O)C(=O)[C@@]2(O)C(O)=C1C3=O | > 32 | 0.5 (≈ 1.01 µM) | 32 (≈ 64.7 µM) | > 32 | > 32 | > 32 | 1 (≈ 2.02 µM) | > 32 | 4 (≈ 8.09 µM) | 2 (≈ 4.04 µM) | 0.5 (≈ 1.01 µM) | > 32 |  | 
CN(C)[C@@H]1C(O)=C(C(N)=O)C(=O)[C@@]2(O)C(O)=C3C(=O)c4c(c(Cl)c5ccc(CN6CCC6)cc5c4O)C[C@H]3C[C@@H]12 | 4 (≈ 7.04 µM) | 2 (≈ 3.52 µM) | 2 (≈ 3.52 µM) | 8 (≈ 14.1 µM) | 2 (≈ 3.52 µM) | 8 (≈ 14.1 µM) | 2 (≈ 3.52 µM) | 16 (≈ 28.2 µM) | 0.5 (≈ 0.88 µM) |  | 0.25 (≈ 0.44 µM) | > 32 | 1 (≈ 1.76 µM) | 1 (≈ 1.76 µM)
CCCOc1c2c(c(O)c3cc(CN4CCC4)ccc13)C(=O)C1=C(O)[C@]3(O)C(=O)C(C(N)=O)=C(O)[C@@H](N(C)C)[C@@H]3C[C@@H]1C2 | 8 (≈ 13.5 µM) | 2 (≈ 3.38 µM) | 1 (≈ 1.69 µM) | 32 (≈ 54.1 µM) | 2 (≈ 3.38 µM) | 16 (≈ 27 µM) | 2 (≈ 3.38 µM) | 16 (≈ 27 µM) | 0.0625 (≈ 0.106 µM) | 0.0156 (≈ 0.0264 µM) | 0.25 (≈ 0.423 µM) | 32 (≈ 54.1 µM) | 0.125 (≈ 0.211 µM) | 0.25 (≈ 0.423 µM)
CC(C)Oc1c2c(c(O)c3cc(CN4CCC4)ccc13)C(=O)C1=C(O)[C@]3(O)C(=O)C(C(N)=O)=C(O)[C@@H](N(C)C)[C@@H]3C[C@@H]1C2 | 16 (≈ 27 µM) | 4 (≈ 6.76 µM) | 2 (≈ 3.38 µM) | 32 (≈ 54.1 µM) | 4 (≈ 6.76 µM) | 16 (≈ 27 µM) | 4 (≈ 6.76 µM) | 16 (≈ 27 µM) | 0.0625 (≈ 0.106 µM) | 0.0313 (≈ 0.0529 µM) | 0.5 (≈ 0.845 µM) | > 32 | 0.125 (≈ 0.211 µM) | 0.25 (≈ 0.423 µM)
CN(C)c1c2c(c(O)c3cc(CN4CCC4)ccc13)C(=O)C1=C(O)[C@]3(O)C(=O)C(C(N)=O)=C(O)[C@@H](N(C)C)[C@@H]3C[C@@H]1C2 | 4 (≈ 6.94 µM) | 2 (≈ 3.47 µM) | 1 (≈ 1.73 µM) | 16 (≈ 27.7 µM) | 2 (≈ 3.47 µM) | 8 (≈ 13.9 µM) | 2 (≈ 3.47 µM) |  | 0.125 (≈ 0.217 µM) | < 0.0156 | 0.125 (≈ 0.217 µM) | 32 (≈ 55.5 µM) | 1 (≈ 1.73 µM) | 0.0625 (≈ 0.108 µM)
CN(C)[C@@H]1C(O)=C(C(N)=O)C(=O)[C@@]2(O)C(O)=C3C(=O)c4c(cc5ccc(-c6cccnc6)cc5c4O)C[C@H]3C[C@@H]12 | > 32 | 1 (≈ 1.85 µM) | > 32 | > 32 | > 32 | > 32 | 0.25 (≈ 0.462 µM) | > 32 | > 32 | > 32 | 0.5 (≈ 0.923 µM) | > 32 | 1 (≈ 1.85 µM) | 
CN(C)Cc1ccc2cc3c(c(O)c2c1)C(=O)C1=C(O)[C@]2(O)C(=O)C(C(N)=O)=C(O)[C@@H](N(C)C)[C@@H]2C[C@@H]1C3 | 2 (≈ 3.83 µM) | 1 (≈ 1.92 µM) | 2 (≈ 3.83 µM) | 4 (≈ 7.67 µM) | 1 (≈ 1.92 µM) | 2 (≈ 3.83 µM) | 1 (≈ 1.92 µM) | 4 (≈ 7.67 µM) | 0.125 (≈ 0.24 µM) | 0.0313 (≈ 0.06 µM) | 0.25 (≈ 0.479 µM) | > 32 | 0.25 (≈ 0.479 µM) | 0.25 (≈ 0.479 µM)
CCN(C)Cc1ccc2cc3c(c(O)c2c1)C(=O)C1=C(O)[C@]2(O)C(=O)C(C(N)=O)=C(O)[C@@H](N(C)C)[C@@H]2C[C@@H]1C3 | 8 (≈ 14.9 µM) | 2 (≈ 3.73 µM) | 2 (≈ 3.73 µM) | 32 (≈ 59.7 µM) | 2 (≈ 3.73 µM) | 4 (≈ 7.47 µM) | 4 (≈ 7.47 µM) | 16 (≈ 29.9 µM) | 0.25 (≈ 0.467 µM) | 0.125 (≈ 0.233 µM) | 0.5 (≈ 0.934 µM) | > 32 | 0.25 (≈ 0.467 µM) | 0.5 (≈ 0.934 µM)
CN(C)[C@@H]1C(O)=C(C(N)=O)C(=O)[C@@]2(O)C(O)=C3C(=O)c4c(cc5ccc(CN6CCCC6)cc5c4O)C[C@H]3C[C@@H]12 |  | 2 (≈ 3.65 µM) | 1 (≈ 1.83 µM) | 4 (≈ 7.3 µM) | 1 (≈ 1.83 µM) | 4 (≈ 7.3 µM) | 2 (≈ 3.65 µM) |  | 0.125 (≈ 0.228 µM) | 0.0625 (≈ 0.114 µM) | 0.25 (≈ 0.457 µM) | > 32 | 0.5 (≈ 0.913 µM) | 0.25 (≈ 0.457 µM)
CN(C)c1ccc(O)c2c1C[C@H]1C[C@H]3[C@H](N(C)C)C(O)=C(C(N)=O)C(=O)[C@@]3(O)C(O)=C1C2=O [MINOCYCLINE] |  | 8 (≈ 17.5 µM) | 0.0625 (≈ 0.137 µM) | 8 (≈ 17.5 µM) | 0.5 (≈ 1.09 µM) | 2 (≈ 4.37 µM) | 16 (≈ 35 µM) | 8 (≈ 17.5 µM) | 2 (≈ 4.37 µM) | < 0.0156 |  | 16 (≈ 35 µM) | 0.0625 (≈ 0.137 µM) | 0.0313 (≈ 0.0684 µM)
